Results taken from ChEMBL document CHEMBL4229515, “A novel synthesis of 2-arylbenzimidazoles in molecular sieves-MeOH system and their antitubercular activity” (Bioorg Med Chem, 2018).
Values after ≈ are worked out from the molar mass of the structure shown.

Tests used:
[1] = test system: Mycobacterium tuberculosis; experiment: Antimycobacterial activity against Mycobacterium tuberculosis H37Rv by BACTEC 460 radiometric method; format: functional
Procedure, shortened: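 Radiometric BACTEC assay against the H37Rv strain, run per a previously reported method. Positive controls were rifampicin, streptomycin and isoniazid. The MIC was read in µM.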

Mus musculus [2] = experiment: Acute toxicity in Swiss albino mouse assessed as effect on body weight at 5 mg/kg, po after 7 days (reference value: 28.25 +/- 0.54 g); format: organism-based; details: in vivo, 168 h
Mus musculus [3] = experiment: Acute toxicity in Swiss albino mouse assessed as effect on WBC count at 5 mg/kg, po after 7 days (reference value: 7.47 +/- 1.61 10^3/mm3); format: organism-based; details: in vivo, 168 h
Mus musculus [4] = experiment: Acute toxicity in Swiss albino mouse assessed as effect on SGPT levels at 5 mg/kg, po after 7 days (reference value: 16.08 +/- 1.38 U/L); format: organism-based; details: in vivo, 168 h
Mus musculus [5] = experiment: Acute toxicity in Swiss albino mouse assessed as effect on haemoglobin levels at 5 mg/kg, po after 7 days (reference value: 12.29 +/- 0.53 g/dL); format: organism-based; details: in vivo, 168 h
Mus musculus [6] = experiment: Acute toxicity in Swiss albino mouse assessed as effect on cholesterol levels at 5 mg/kg, po after 7 days (reference value: 89.73 +/- 10.76 mg/dL); format: organism-based; details: in vivo, 168 h
Mus musculus [7] = experiment: Acute toxicity in Swiss albino mouse assessed as effect on triglyceride levels at 5 mg/kg, po after 7 days (reference value: 45.21 +/- 2.95 mg/dL); format: organism-based; details: in vivo, 168 h
Mus musculus [8] = experiment: Acute toxicity in Swiss albino mouse assessed as effect on serum protein levels at 5 mg/kg, po after 7 days (reference value: 0.10 +/- 0.004 mg/mL); format: organism-based; details: in vivo, 168 h
Mus musculus [9] = experiment: Acute toxicity in Swiss albino mouse assessed as effect on SGOT levels at 50 mg/kg, po after 7 days (reference value: 15.11 +/- 1.25 U/L); format: organism-based; details: in vivo, 168 h
Mus musculus [10] = experiment: Acute toxicity in Swiss albino mouse assessed as effect on ALKP levels at 50 mg/kg, po after 7 days (reference value: 219.20 +/- 5.9 U/L); format: organism-based; details: in vivo, 168 h
Mus musculus [11] = experiment: Acute toxicity in Swiss albino mouse assessed as effect on haemoglobin levels at 50 mg/kg, po after 7 days (reference value: 12.29 +/- 0.53 g/dL); format: organism-based; details: in vivo, 168 h
Mus musculus [12] = experiment: Acute toxicity in Swiss albino mouse assessed as effect on cholesterol levels at 50 mg/kg, po after 7 days (reference value: 89.73 +/- 10.76 mg/dL); format: organism-based; details: in vivo, 168 h
Mus musculus [13] = experiment: Acute toxicity in Swiss albino mouse assessed as effect on albumin levels at 50 mg/kg, po after 7 days (reference value: 3.53 +/- 0.35 mg/dL); format: organism-based; details: in vivo, 168 h
Mus musculus [14] = experiment: Acute toxicity in Swiss albino mouse assessed as effect on GSH levels per mg of tissue protein at 50 mg/kg, po after 7 days (reference value: 17.64 +/- 1.03 micromol); format: organism-based; details: in vivo, 168 h
Mus musculus [15] = experiment: Acute toxicity in Swiss albino mouse assessed as effect on SGPT levels at 300 mg/kg, po after 7 days (reference value: 16.08 +/- 1.38 U/L); format: organism-based; details: in vivo, 168 h
Mus musculus [16] = experiment: Acute toxicity in Swiss albino mouse assessed as effect on SGOT levels at 300 mg/kg, po after 7 days (reference value: 15.11 +/- 1.25 U/L); format: organism-based; details: in vivo, 168 h
Mus musculus [17] = experiment: Acute toxicity in Swiss albino mouse assessed as effect on tissue protein levels at 300 mg/kg, po after 7 days (reference value: 0.06 +/- 0.004 mg/mL); format: organism-based; details: in vivo, 168 h
Mus musculus [18] = experiment: Acute toxicity in Swiss albino mouse assessed as effect on MDA levels per mg of tissue protein at 300 mg/kg, po after 7 days (reference value: 0.24 +/- 0.05 nmol); format: organism-based; details: in vivo, 168 h
Mus musculus [19] = experiment: Acute toxicity in Swiss albino mouse assessed as effect on GSH levels per mg of tissue protein at 300 mg/kg, po after 7 days (reference value: 17.64 +/- 1.03 micromol); format: organism-based; details: in vivo, 168 h
Mus musculus [20] = experiment: Acute toxicity in Swiss albino mouse assessed as effect on body weight at 1000 mg/kg, po after 7 days (reference value: 28.25 +/- 0.54 g); format: organism-based; details: in vivo, 168 h
Mus musculus [21] = experiment: Acute toxicity in Swiss albino mouse assessed as effect on WBC count at 1000 mg/kg, po after 7 days (reference value: 7.47 +/- 1.61 10^3/mm3); format: organism-based; details: in vivo, 168 h
Mus musculus [22] = experiment: Acute toxicity in Swiss albino mouse assessed as effect on SGPT levels at 1000 mg/kg, po after 7 days (reference value: 16.08 +/- 1.38 U/L); format: organism-based; details: in vivo, 168 h
Mus musculus [23] = experiment: Acute toxicity in Swiss albino mouse assessed as effect on SGOT levels at 1000 mg/kg, po after 7 days (reference value: 15.11 +/- 1.25 U/L); format: organism-based; details: in vivo, 168 h
Mus musculus [24] = experiment: Acute toxicity in Swiss albino mouse assessed as effect on haemoglobin levels at 1000 mg/kg, po after 7 days (reference value: 12.29 +/- 0.53 g/dL); format: organism-based; details: in vivo, 168 h
Mus musculus [25] = experiment: Acute toxicity in Swiss albino mouse assessed as effect on cholesterol levels at 1000 mg/kg, po after 7 days (reference value: 89.73 +/- 10.76 mg/dL); format: organism-based; details: in vivo, 168 h
Mus musculus [26] = experiment: Acute toxicity in Swiss albino mouse assessed as effect on albumin levels at 1000 mg/kg, po after 7 days (reference value: 3.53 +/- 0.35 mg/dL); format: organism-based; details: in vivo, 168 h
Mus musculus [27] = experiment: Acute toxicity in Swiss albino mouse assessed as effect on MDA levels per mg of tissue protein at 1000 mg/kg, po after 7 days (reference value: 0.24 +/- 0.05 nmol); format: organism-based; details: in vivo, 168 h
Mus musculus [28] = experiment: Acute toxicity in Swiss albino mouse assessed as change in morbidity up to 300 mg/kg, po measured over 7 days; format: organism-based; details: in vivo, 168 h
Procedure, shortened: (§1)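 Single acute oral dose of 5, 50, 300 or 1000 mg/kg body weight, with an untreated control group; n=6 mice per group. Animals observed for 7 days for morbidity, mortality, behaviour and body weight. At the end, blood and serum were analysed, and organs were examined grossly with absolute and relative weights. Data are mean±SE; P<0.05 was taken as significant versus control and the lower-dose groups.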

Mus musculus [29] = experiment: Acute toxicity in Swiss albino mouse assessed as depression at 1000 mg/kg, po measured over 7 days; format: organism-based; details: in vivo, 168 h; procedure, shortened: as §1
Mus musculus [30] = experiment: Acute toxicity in Swiss albino mouse assessed as effect on absolute spleen weight at 5 to 1000 mg/kg, po after 7 days; format: organism-based; details: in vivo, 168 h; procedure, shortened: as §1
Mus musculus [31] = experiment: Acute toxicity in Swiss albino mouse assessed as effect on absolute heart weight at 5 to 1000 mg/kg, po after 7 days; format: organism-based; details: in vivo, 168 h; procedure, shortened: as §1
Mus musculus [32] = experiment: Acute toxicity in Swiss albino mouse assessed as effect on relative liver weight at 5 to 300 mg/kg, po after 7 days; format: organism-based; details: in vivo, 168 h; procedure, shortened: as §1
Mus musculus [33] = experiment: Acute toxicity in Swiss albino mouse assessed as effect on relative liver weight at 1000 mg/kg, po after 7 days; format: organism-based; details: in vivo, 168 h; procedure, shortened: as §1
Mus musculus [34] = experiment: Acute toxicity in Swiss albino mouse assessed as effect on relative lung weight at 5 to 1000 mg/kg, po after 7 days; format: organism-based; details: in vivo, 168 h; procedure, shortened: as §1
Mus musculus [35] = experiment: Acute toxicity in Swiss albino mouse assessed as effect on relative brain weight at 5 to 1000 mg/kg, po after 7 days; format: organism-based; details: in vivo, 168 h; procedure, shortened: as §1

COc1ccc2c(c1)nc(-c1ccccc1OC)n2Cc1ccccc1OC
MIC [1]: 16 µM (≈ 5.99 µg/mL) | Activity (Mus musculus [2]): 28.47 g | Activity (Mus musculus [3]): 7.72 10^3/mm3 | Activity (Mus musculus [4]): 15.26 U/L | Activity (Mus musculus [5]): 10.81 g/dL | Activity (Mus musculus [6]): 91.48 mg/dL | Activity (Mus musculus [7]): 48.61 mg/dL | Activity (Mus musculus [8]): 0.09 mg/mL | Activity (Mus musculus [9]): 11.5 U/L | Activity (Mus musculus [10]): 171.7 U/L | Activity (Mus musculus [11]): 11.45 g/dL | Activity (Mus musculus [12]): 85.13 mg/dL | Activity (Mus musculus [13]): 3.58 mg/dL | Activity (Mus musculus [14]): 17.1 µmol | Activity (Mus musculus [15]): 12.26 U/L | Activity (Mus musculus [16]): 11.11 U/L | Activity (Mus musculus [17]): 0.05 mg/mL | Activity (Mus musculus [18]): 0.39 nmol | Activity (Mus musculus [19]): 19.37 µmol | Activity (Mus musculus [20]): 22.86 g | Activity (Mus musculus [21]): 6.67 10^3/mm3 | Activity (Mus musculus [22]): 11.72 U/L | Activity (Mus musculus [23]): 11.83 U/L | Activity (Mus musculus [24]): 9.68 g/dL | Activity (Mus musculus [25]): 115.43 mg/dL | Activity (Mus musculus [26]): 2.89 mg/dL | Activity (Mus musculus [27]): 0.71 nmol | Activity (Mus musculus [28]): Non-Toxic | Activity (Mus musculus [29]): Non-Toxic | Activity (Mus musculus [30]): Non-Toxic | Activity (Mus musculus [31]): Non-Toxic | Activity (Mus musculus [32]): Non-Toxic | Activity (Mus musculus [33]): Toxic | Activity (Mus musculus [34]): Non-Toxic | Activity (Mus musculus [35]): Non-Toxic
